Results published in ChEMBL document CHEMBL1833899, “Targeting hypoxic tumor cell viability with carbohydrate-based carbonic anhydrase IX and XII inhibitors” (J Med Chem, 2011).
The source made the active and inactive calls. No cut-off for these calls is given here.

Assays:
[1] = molecular target: T1, Carbonic anhydrase 9 (Homo sapiens, UniProt Q16790)
[2] = Cytotoxicity against CA9-deficient chinese hamster PS120 cells assessed as cell viability at 30 uM and pH 7.5 after 24 hrs by giemsa staining; assay type: cell-based, Cricetulus griseus; conditions: ps120, pH 7.5, 24 h
How it was run: (§1)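 PS120-pev fibroblasts (CCL39-derived, no CA IX) attached, then held 24 h in HCO3−-free DMEM with 30 mM HEPES at pHo 7.5, 10% dialyzed serum, 0.1 mM hypoxanthine and 0.1 mM uridine triphosphate, in CO2/HCO3−-free atmosphere, with compound or DMSO. Then returned to regular medium under 5% CO2 for 7 days; Giemsa staining; scored viable or not viable.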

[3] = Cytotoxicity against CA9-deficient chinese hamster PS120 cells assessed as cell viability at 60 uM and pH 7.5 after 24 hrs by giemsa staining; assay type: cell-based, Cricetulus griseus; conditions: ps120, pH 7.5, 24 h
How it was run: as §1

[4] = Cytotoxicity against CA9-deficient chinese hamster PS120 cells assessed as cell viability at 100 uM and pH 7.5 after 24 hrs by giemsa staining; assay type: cell-based, Cricetulus griseus; conditions: ps120, pH 7.5, 24 h
How it was run: as §1

[5] = Cytotoxicity against CA9-deficient chinese hamster PS120 cells assessed as cell viability at 300 uM and pH 7.5 after 24 hrs by giemsa staining; assay type: cell-based, Cricetulus griseus; conditions: ps120, pH 7.5, 24 h
How it was run: as §1

[6] = system: LS174T; experiment: Reduction in CA9 mRNA level in human LS 174T cells expressing shca9 and tetracyclin repressor under normoxia condition at 60 uM after 48 hrs by Western blot analysis; assay type: functional, cell-based
[7] = Antiproliferative activity against ca9/ca12 double silenced human LS 174T cells under hypoxia assessed as decrease in cell proliferation at 60 uM after 3 days by cell counting technique relative to control; assay type: functional, LS174T; set-up: scale not given: the % may be the effect or the level left
How it was run: (§2)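 LS174Tr colon carcinoma cells carrying Tet-inducible ca9 shRNA plus nontarget (ctl) or constitutive ca12 shRNA. Tet (1 µg/ml) added 4 days before assay for ca12-silenced cells. 6 x 10^4 cells seeded; 24 h later moved to hypoxia (1% O2) with or without inhibitor (DMSO control). Cells detached and Coulter-counted every 24 h for 3 days; proliferation index = daily count / count at 24 h post-seeding.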

[8] = system: LS174T; experiment: Reduction in CA9 protein level in human LS 174T cells expressing shca9 and tetracyclin repressor under normoxia condition at 60 uM after 48 hrs by Western blot analysis; assay type: functional, cell-based
How it was run: (§3)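 Stable LS-shca9/ctl cells kept without Tet for 4 days, then placed in normoxia (21% O2) or hypoxia (1% O2) for 48 h with or without 60 µM compound. Whole-cell SDS lysates (40 µg protein) run on 7.5% SDS-PAGE and immunoblotted with M75 anti-CA IX; Hsp90 as loading control; HRP secondary with ECL detection.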

[9] = molecular target: T1, Carbonic anhydrase 9; conditions: PS120, at 60 µM
[10] = Antiproliferative activity against human LS 174T cells expressing shca9 under hypoxia condition at 60 uM after 3 days by cell counting technique relative to control; assay type: functional, LS174T
How it was run: as §2

[11] = system: LS174T; experiment: Reduction in CA9 mRNA level in human LS 174T cells expressing shca9 and tetracyclin repressor under hypoxia condition at 60 uM after 48 hrs by Western blot analysis; assay type: functional, cell-based
[12] = system: LS174T; experiment: Reduction in CA9 level in human LS 174T cells expressing shca9 and tetracyclin repressor under hypoxia condition at 60 uM after 48 hrs by Western blot analysis; assay type: functional, cell-based
How it was run: as §3

Question: Which Ki [1] does the source give for `NS(=O)(=O)c1ccc(-n2nnc(CS(=O)(=O)[C@@H]3O[C@H](CO)[C@@H](O[C@H]4O[C@H](CO)[C@@H](O)[C@H](O)[C@H]4O)[C@H](O)[C@H]3O)c2I)cc1` here?
Answer: The Ki was 68 nM.

Question: With `NS(=O)(=O)c1ccc(-n2nnc(CS[C@@H]3O[C@H](CO)[C@@H](O)[C@H](O)[C@H]3O)c2I)cc1` as the molecule, how does the Ki [1] read?
Answer: Its Ki is 6.5 nM.

Question: And the Activity [2]?
Answer: The Activity was “Non-toxic”.

Question: And the Activity [3]?
Answer: The Activity was “Non-toxic”.

Question: What about the Activity [4] of the same molecule?
Answer: The Activity was “Non-toxic”.

Question: What about the Activity [5] of the same molecule?
Answer: The Activity was “Non-toxic”.

Question: Which Ki [1] does the source give for `CC(=O)OC[C@H]1O[C@@H](S(=O)(=O)Cc2cn(-c3ccc(S(N)(=O)=O)cc3)nn2)[C@H](OC(C)=O)[C@@H](OC(C)=O)[C@@H]1O[C@H]1O[C@H](COC(C)=O)[C@@H](OC(C)=O)[C@H](OC(C)=O)[C@H]1OC(C)=O` here?
Answer: The Ki was 61.9 nM.

Question: Which Ki [1] does the source give for `CC(=O)OC[C@H]1O[C@@H](SCc2nnn(-c3ccc(S(N)(=O)=O)cc3)c2I)[C@H](OC(C)=O)[C@@H](OC(C)=O)[C@H]1OC(C)=O` here?
Answer: Its Ki is 95 nM.

Question: Which Activity [2] does the source give for `NS(=O)(=O)c1ccc(-n2cc(CS[C@@H]3O[C@H](CO)[C@@H](O)[C@H](O)[C@H]3O)nn2)cc1` here?
Answer: The Activity was “Non-toxic”.

Question: What about the Activity [3] of the same molecule?
Answer: The Activity was “Non-toxic”.

Question: What about the Activity [4] of the same molecule?
Answer: Its Activity is “Non-toxic”.

Question: And the Activity [5]?
Answer: Its Activity is “Non-toxic”.

Question: Which Ki [1] does the source give for `CC(=O)OC[C@H]1O[C@@H](S(=O)(=O)Cc2nnn(-c3ccc(S(N)(=O)=O)cc3)c2I)[C@H](OC(C)=O)[C@@H](OC(C)=O)[C@H]1OC(C)=O` here?
Answer: Its Ki is 97 nM.

Question: With `NS(=O)(=O)c1ccc(-n2nnc(CS[C@@H]3O[C@H](CO)[C@H](O)[C@H](O)[C@H]3O)c2I)cc1` as the molecule, how does the Ki [1] read?
Answer: The Ki was 7.3 nM.

Question: Which Ki [1] does the source give for `NS(=O)(=O)c1ccc(-n2cc(CS(=O)(=O)[C@@H]3O[C@H](CO)[C@@H](O[C@H]4O[C@H](CO)[C@@H](O)[C@H](O)[C@H]4O)[C@H](O)[C@H]3O)nn2)cc1` here?
Answer: The Ki was 71.2 nM.

Question: Which results are given for `CC(=O)OC[C@H]1O[C@@H](S(=O)(=O)Cc2nnn(-c3ccc(S(N)(=O)=O)cc3)c2I)[C@H](OC(C)=O)[C@@H](OC(C)=O)[C@@H]1OC(C)=O`?
Answer: Ki [1]: 71 nM; Activity [2]: Non-toxic; Activity [3]: Toxic; Activity [4]: Toxic; Activity [5]: Toxic

Question: Which Ki [1] does the source give for `CC(=O)OC[C@H]1O[C@@H](SCc2nnn(-c3ccc(S(N)(=O)=O)cc3)c2I)[C@H](OC(C)=O)[C@@H](OC(C)=O)[C@@H]1OC(C)=O` here?
Answer: Its Ki is 6.2 nM.

Question: What about the Activity [2] of the same molecule?
Answer: Its Activity is “Non-toxic”.

Question: What about the Activity [6] of the same molecule?
Answer: Its Activity is “Active”.

Question: What about the Activity [7] of the same molecule?
Answer: Its Activity is 16%.

Question: And the Activity [3]?
Answer: The Activity was “Non-toxic”.

Question: What about the Activity [4] of the same molecule?
Answer: The Activity was “Toxic”.

Question: And the Activity [8]?
Answer: The Activity was “Active”.

Question: And the inhibition [9]?
Answer: Its inhibition is “Active”.

Question: And the Activity [10]?
Answer: The Activity was 60%.

Question: And the Activity [11]?
Answer: The Activity was “Active”.

Question: What about the Activity [12] of the same molecule?
Answer: The Activity was “Active”.

Question: And the Activity [5]?
Answer: Its Activity is “Toxic”.

Question: Which Ki [1] does the source give for `NS(=O)(=O)c1ccc(-n2nnc(CS(=O)(=O)[C@@H]3O[C@H](CO)[C@H](O)[C@H](O)[C@H]3O)c2I)cc1` here?
Answer: Its Ki is 89 nM.

Question: For `NS(=O)(=O)c1ccc(-n2nnc(CS(=O)(=O)[C@@H]3O[C@H](CO)[C@@H](O)[C@H](O)[C@H]3O)c2I)cc1`, which Ki [1] is on record?
Answer: The Ki was 61 nM.

Question: What about the Activity [2] of the same molecule?
Answer: Its Activity is “Non-toxic”.

Question: What about the Activity [3] of the same molecule?
Answer: Its Activity is “Non-toxic”.

Question: What about the Activity [4] of the same molecule?
Answer: The Activity was “Non-toxic”.

Question: And the Activity [5]?
Answer: Its Activity is “Toxic”.

Question: With `CC(=O)OC[C@H]1O[C@@H](S(=O)(=O)Cc2cn(-c3ccc(S(N)(=O)=O)cc3)nn2)[C@H](OC(C)=O)[C@@H](OC(C)=O)[C@@H]1OC(C)=O` as the molecule, how does the Activity [2] read?
Answer: Its Activity is “Non-toxic”.

Question: And the Activity [3]?
Answer: The Activity was “Non-toxic”.

Question: What about the Activity [4] of the same molecule?
Answer: The Activity was “Non-toxic”.

Question: What about the Activity [5] of the same molecule?
Answer: Its Activity is “Non-toxic”.

Question: Which Activity [2] does the source give for `CC(=O)OC[C@H]1O[C@@H](SCc2cn(-c3ccc(S(N)(=O)=O)cc3)nn2)[C@H](OC(C)=O)[C@@H](OC(C)=O)[C@@H]1OC(C)=O` here?
Answer: The Activity was “Non-toxic”.

Question: And the Activity [3]?
Answer: Its Activity is “Non-toxic”.

Question: What about the Activity [4] of the same molecule?
Answer: The Activity was “Non-toxic”.

Question: Which Ki [1] does the source give for `CC(=O)OC[C@H]1O[C@@H](S(=O)(=O)Cc2nnn(-c3ccc(S(N)(=O)=O)cc3)c2I)[C@H](OC(C)=O)[C@@H](OC(C)=O)[C@@H]1O[C@H]1O[C@H](COC(C)=O)[C@@H](OC(C)=O)[C@H](OC(C)=O)[C@H]1OC(C)=O` here?
Answer: The Ki was 99.6 nM.

Question: Which Ki [1] does the source give for `CC(=O)OC[C@H]1O[C@@H](SCc2nnn(-c3ccc(S(N)(=O)=O)cc3)c2C#CCO)[C@H](OC(C)=O)[C@@H](OC(C)=O)[C@H]1OC(C)=O` here?
Answer: Its Ki is 91 nM.

Question: For `CC(=O)Nc1nnc(S(N)(=O)=O)s1` [ACETAZOLAMIDE], which Activity [2] is on record?
Answer: The Activity was “Non-toxic”.

Question: What about the Activity [3] of the same molecule?
Answer: Its Activity is “Non-toxic”.

Question: What about the Activity [4] of the same molecule?
Answer: The Activity was “Non-toxic”.

Question: And the Activity [5]?
Answer: Its Activity is “Toxic”.

Question: Which Activity [2] does the source give for `NS(=O)(=O)c1ccc(-n2cc(CS(=O)(=O)[C@@H]3O[C@H](CO)[C@@H](O)[C@H](O)[C@H]3O)nn2)cc1` here?
Answer: Its Activity is “Non-toxic”.

Question: And the Activity [3]?
Answer: Its Activity is “Non-toxic”.

Question: And the Activity [4]?
Answer: Its Activity is “Non-toxic”.

Question: What about the Activity [5] of the same molecule?
Answer: Its Activity is “Non-toxic”.
